Reference: PubChem BioAssay
Records with an inconclusive call do not appear. The source made the active and inactive calls.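 How the source made its calls, unless noted: active means viability increase at or above a cutoff of the median across tested compounds plus 3 SD (cut at about 8.5% in these data, passing the limit was not always enough); inconclusive means some gains above the cutoff, reason not given; inactive means the rest.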

Tests used:
[1] = S. cerevisiae growth inhibition in permissive medium (OD615), pilot counter-assay for S. cerevisiae lifespan shortening project, permissive growth control (AID 705;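 active means growth inhibition above 25% in both replicates, a cutoff set 3 SD above the mean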); conditions: OD615, 24 h, at 10 µM, active compounds read high
Procedure, shortened: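 System: Engineered DeaD yeast | Buffer or medium: SC raffinose/galactose permissive medium | Incubation: Cells pre-grown 4 h, then 24 h compound exposure, 30 °C humidified | Measured by: Absorbance (optical density) at 615 nm | Read-out: Reduction in yeast growth (OD615)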

[2] = S. cerevisiae growth inhibition in restrictive medium, OD615, pilot screen, restrictive growth control, yeast lifespan reduction project (AID 706;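 active means growth inhibition above a set limit, 3 SD over mean compound inhibition, in both replicates, cut at about 43% in these data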;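 further: modified DeaD lifespan yeast strain shifted to restrictive glucose medium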); conditions: OD615, 48 h, at 10 µM, active compounds read high
Procedure, shortened: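 Material: modified S. cerevisiae; Medium: glucose-based CSMM-D restrictive medium; Compound dosing: one concentration, 10 µM final, 0.25% DMSO; Incubation: 48 h compound exposure at 30 °C; Measured by: OD615.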

[3] = doxorubicin toxicity protection in MRP-1 cells – H69AR cells, CellTiter-Glo, duplicate, MRP-1 activator project, pilot screen (AID 807); conditions: H69AR viability with doxorubicin, CellTiter-Glo luminescence; at 10 µM; active compounds read high;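 further: compound pretreatment 18-22 h then 72 h combined with doxorubicin; 0% = doxorubicin alone and 100% = vehicle without doxorubicin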
[4] = viability of HCT116 without oncogenic beta-catenin – human colon tumor cells, pilot screen (AID 823;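 active means cell viability at or below a set limit in both duplicate runs, the limit being the all-compound median minus 4 SD, cut at about 23% in these data, passing the limit was not always enough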;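 further: 0% = wells killed by 20 µM Hyamine and 100% = untreated DMSO cell wells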); conditions: HCT116 beta-catenin knockout viability, CellTiter-Glo, 60 h; at 10 µM; active compounds read low
[5] = viability of PTEN-null HCT116 cells – cell-based, HCT116 clonal line, CellTiter-Glo, pilot screen (AID 824;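 active means viability at or below 27.92% in each of two runs, the all-compound median minus 4 SD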;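 further: 0% = 20 µM Hyamine control and 100% = vehicle cell control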); conditions: HCT116 PTEN-deleted viability, 60 h, at 10 µM, active compounds read low
[6] = RAM pathway blockade in budding yeast – dse1pr::URA3 reporter, 5-FOA selection, pilot screen (AID 869;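 active means inhibition over a set limit, the all-compound mean plus 3 SD, in both replicate runs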;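 further: 0% = DMSO wells with no growth and 100% = 10 µM 1-NA-PP1 with full growth; RAM network block rescues cells from 5-FOA so hits raise OD615 growth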); conditions: S. cerevisiae dse1pr::URA3 5-FOA growth, OD615, 2 d; at 10 µM; active compounds read high; strain carries analog-sensitive mutant Cbk1 kinase
[7] = RAM signaling pathway blockade in yeast – S. cerevisiae, Pdr1DBD-CYC8 efflux-inhibited sensitized strain, primary screen (AID 1298;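 active means RAM network inhibition above 8.4% in each of two replicates, 3 SD over the compound average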;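 further: 0% = DMSO untreated cells without growth and 100% = 10 µM 1-NA-PP1 full growth; higher means more yeast growth rescued from 5-FOA killing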); conditions: S. cerevisiae cbk1-as DSE1-URA3 strain, 5-FOA growth OD615, 2 d; at 50 µM; active compounds read high

CCOC(=O)c1c(C)[nH]c(C(=O)CSc2nnnn2-c2ccccc2)c1C
inactive: growth inhibition [1] -7.16% | growth inhibition [2] -0.165% | viability increase [3] -1.88% | viability [4] 100% | viability [5] 93.4% | inhibition [6] 2.31% | RAM network inhibition [7] 1.57%

O=C(CCCC(=O)OCC(F)(F)C(F)F)Nc1nccs1
inactive: growth inhibition [1] -7.96% | growth inhibition [2] 8.98% | viability increase [3] -0.61% | viability [4] 101% | viability [5] 102% | inhibition [6] 1.56% | RAM network inhibition [7] -0.01%

COc1ccc(N2CCN(Cc3nc4c(c(=O)n(C)c(=O)n4C)n3Cc3cccc(C)c3)CC2)cc1
inactive: growth inhibition [1] -11.5% | growth inhibition [2] -24.2% | viability increase [3] -3.88% | viability [4] 80.1% | viability [5] 75.2% | inhibition [6] -0.7% | RAM network inhibition [7] 8.85%

COc1ccccc1N1CCN(C(=O)C2CCN(S(=O)(=O)c3ccccc3)CC2)CC1
inactive: growth inhibition [1] -0.075% | growth inhibition [2] 2.96% | viability increase [3] -1.42% | viability [4] 92.6% | viability [5] 95.6% | inhibition [6] 1.07% | RAM network inhibition [7] 5.76%

COc1ccc(-n2nc3c(c2NC(=O)C24CC5CC(CC(C5)C2)C4)CS(=O)C3)cc1 (centres undefined)
inactive: growth inhibition [1] 1.36% | growth inhibition [2] 9.3% | viability increase [3] -0.78% | viability [4] 97.2% | viability [5] 93.5% | inhibition [6] -0.08% | RAM network inhibition [7] -1.31%

CC(=O)Nc1ccc(S(=O)(=O)N2CCN(c3nc(NC4CCCC4)c4ccccc4n3)CC2)cc1
inactive: growth inhibition [1] 0.72% | growth inhibition [2] -1.39% | viability increase [3] -8.11% | inhibition [6] 1.15% | RAM network inhibition [7] 3.62%
active: viability [4] 1.42% | viability [5] 1.7%

CC(C)C(NS(=O)(=O)c1ccc2c(c1)oc(=O)n2C)C(=O)N1CCN(C2CCCCC2)CC1 (centres undefined)
inactive: growth inhibition [1] -2.87% | growth inhibition [2] -9.46% | viability increase [3] -3.02% | viability [4] 106% | viability [5] 95.6% | inhibition [6] 0.14% | RAM network inhibition [7] 6.54%
